Values after ≈ are worked out from the molar mass of the structure shown.

We go through 13 compounds from ChEMBL document CHEMBL1136390, “Piperazinyl-linked fluoroquinolone dimers possessing potent antibacterial activity against drug-resistant strains of Staphylococcus aureus” (2003).

Common to all, as to assay type: functional
The subject of test [1] is Staphylococcus aureus. Description: Minimum inhibitory concentration tested against Staphylococcus aureus 1199 strain. The procedure, abridged:
(§1)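 MICs against S. aureus strains were read in µg/mL from a dilution series. Stated error for each MIC is ± one dilution.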

Test [2] relates to Staphylococcus aureus. Description: Minimum inhibitory concentration tested against Staphylococcus aureus 1199-3 strain. The procedure, abridged:
as §1

In test [3] the test system is Staphylococcus aureus. Description: Minimum inhibitory concentration tested against Staphylococcus aureus 1199B strain. An outline of the steps:
as §1

The subject of test [4] is Staphylococcus aureus. The test is described as follows: Minimum inhibitory concentration tested against methicillin resistant Staphylococcus aureus 494 strain (MRSA 494). The procedure, abridged: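 MIC in µg/mL against drug-resistant S. aureus strains; error stated as ± one dilution.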
Test [5] relates to Staphylococcus aureus. The test is described as follows: Minimum inhibitory concentration tested against vancomycin-insensitive SA (GISA 992 strain). An outline of the steps:
as §1

As to `CCn1cc(C(=O)O)c(=O)c2cc(F)c(N3CCNCC3)cc21` [NORFLOXACIN], the MIC was 0.5 µg/mL (≈ 1.57 µM) in test [1]; 4 µg/mL (≈ 12.5 µM) in test [2]; more than 16 µg/mL in test [3]; 2 µg/mL (≈ 6.26 µM) in test [4]; more than 16 µg/mL in test [5].
Take `O=C(O)c1cn(C2CC2)c2cc(N3CCN(C/C=C/CN4CCN(c5cc6c(cc5F)c(=O)c(C(=O)O)cn6C5CC5)CC4)CC3)c(F)cc2c1=O`: the MIC in test [1] was 0.03 µg/mL (≈ 0.042 µM); in test [2], 0.06 µg/mL (≈ 0.0839 µM); in test [3], 0.03 µg/mL (≈ 0.042 µM); in test [4], 0.125 µg/mL (≈ 0.175 µM); in test [5] it was more than 16 µg/mL.
Turning to `O=C(O)c1cn(C2CC2)c2cc(N3CCNCC3)c(F)cc2c1=O` [CIPROFLOXACIN], the MIC is 1 µg/mL (≈ 3.02 µM) in test [2], 8 µg/mL (≈ 24.1 µM) in test [3], 0.5 µg/mL (≈ 1.51 µM) in test [4] and more than 32 µg/mL in test [5].
For the compound `O=C(O)c1cn(C2CC2)c2cc(N3CCN(Cc4ccc(-c5ccc(CN6CCN(c7cc8c(cc7F)c(=O)c(C(=O)O)cn8C7CC7)CC6)cc5)cc4)CC3)c(F)cc2c1=O`, the MIC in test [1] was 4 µg/mL (≈ 4.76 µM); in test [2], 8 µg/mL (≈ 9.51 µM); in test [3], 8 µg/mL (≈ 9.51 µM); in test [5], more than 16 µg/mL.
In the case of `CCn1cc(C(=O)O)c(=O)c2cnc(N3CCN(Cc4ccc(CN5CCN(c6ncc7c(=O)c(C(=O)O)cn(CC)c7n6)CC5)cc4)CC3)nc21`, the MIC in test [1] came out at 0.5 µg/mL (≈ 0.705 µM); in test [2], 0.5 µg/mL (≈ 0.705 µM); in test [3], 4 µg/mL (≈ 5.64 µM); in test [4] it was 2 µg/mL (≈ 2.82 µM); in test [5], 8 µg/mL (≈ 11.3 µM).
For the compound `CCn1cc(C(=O)O)c(=O)c2cc(F)c(N3CCN(C/C=C/CN4CCN(c5cc6c(cc5F)c(=O)c(C(=O)O)cn6CC)CC4)CC3)cc21`, the MIC in test [1] was 0.25 µg/mL (≈ 0.362 µM); in test [2] it was 0.125 µg/mL (≈ 0.181 µM); in test [3], 0.125 µg/mL (≈ 0.181 µM); in test [4], 0.125 µg/mL (≈ 0.181 µM); in test [5], more than 16 µg/mL.
`CCn1cc(C(=O)O)c(=O)c2cc(F)c(N3CCN(Cc4ccc(CN5CCN(c6cc7c(cc6F)c(=O)c(C(=O)O)cn7CC)CC5)cc4)CC3)cc21`: the MIC in test [1] turned out to be 0.06 µg/mL (≈ 0.081 µM); in test [2], 0.06 µg/mL (≈ 0.081 µM); in test [3], 1 µg/mL (≈ 1.35 µM); in test [4] it was 0.06 µg/mL (≈ 0.081 µM); in test [5], 4 µg/mL (≈ 5.4 µM).
For `CCn1cc(C(=O)O)c(=O)c2cnc(N3CCN(Cc4ccc(CN5CCN(c6cc7c(cc6F)c(=O)c(C(=O)O)cn7C6CC6)CC5)cc4)CC3)nc21`, the MIC in test [1] is less than 0.03 µg/mL; in test [2] it was less than 0.03 µg/mL; in test [3], less than 0.03 µg/mL; in test [4], 0.125 µg/mL (≈ 0.17 µM); in test [5], 2 µg/mL (≈ 2.71 µM).
Regarding `O=C(O)c1cn(C2CC2)c2cc(N3CCN(Cc4cccc(CN5CCN(c6cc7c(cc6F)c(=O)c(C(=O)O)cn7C6CC6)CC5)c4)CC3)c(F)cc2c1=O`, the MIC was 0.06 µg/mL (≈ 0.0784 µM) in test [1]; 0.06 µg/mL (≈ 0.0784 µM) in test [2]; 0.125 µg/mL (≈ 0.163 µM) in test [3]; less than 0.03 µg/mL in test [4]; more than 16 µg/mL in test [5].
Turning to `CCn1cc(C(=O)O)c(=O)c2cnc(N3CCNCC3)nc21` [PIPEMIDIC ACID], the MIC in test [1], in test [2], in test [3] and in test [5] was more than 16 µg/mL in each case.
On to `O=C(O)c1cn(C2CC2)c2cc(N3CCN(Cc4cccc(CN5CCN(c6cc7c(cc6F)c(=O)c(C(=O)O)cn7C6CC6)CC5)n4)CC3)c(F)cc2c1=O`, for which the MIC in test [1] is less than 0.03 µg/mL; in test [2] it was less than 0.03 µg/mL; in test [3], less than 0.03 µg/mL; in test [4], 0.06 µg/mL (≈ 0.0783 µM); in test [5], 8 µg/mL (≈ 10.4 µM).
In the case of `CCn1cc(C(=O)O)c(=O)c2cc(F)c(N3CCN(Cc4ccc(CN5CCN(c6cc7c(cc6F)c(=O)c(C(=O)O)cn7C6CC6)CC5)cc4)CC3)cc21`, the MIC in test [1] was less than 0.03 µg/mL; in test [2] it was less than 0.03 µg/mL; in test [3], 0.06 µg/mL (≈ 0.0797 µM); in test [5], 4 µg/mL (≈ 5.31 µM).
Turning to `O=C(O)c1cn(C2CC2)c2cc(N3CCN(Cc4ccc(CN5CCN(c6cc7c(cc6F)c(=O)c(C(=O)O)cn7C6CC6)CC5)cc4)CC3)c(F)cc2c1=O`, the MIC came out at 0.125 µg/mL (≈ 0.163 µM) in test [1]; 0.125 µg/mL (≈ 0.163 µM) in test [2]; 0.125 µg/mL (≈ 0.163 µM) in test [3]; 0.125 µg/mL (≈ 0.163 µM) in test [4]; 4 µg/mL (≈ 5.23 µM) in test [5].
